As usually defined, the ED50 is the dose that gives a 50% effect, or the effect in half of the subjects. Higher therefore signals weaker potency.

Molecules are shown by their SMILES. In brackets after ≈: the same amount, converted by molar mass. Some results are limits rather than exact numbers.

For six compounds, ED50 and MIC results are on record in ChEMBL document CHEMBL1125014, “Synthesis and structure-activity relationships of new 9-N-alkyl derivatives of 9(S)-erythromycylamine” (1990).

What all share (type): functional
Assay [1] deals with Mus musculus. Nature of the assay: ED50 value was measured against streptococcus pneumoniae after sc administration in mice (in vivo, in experiment 2). In short, it runs like this: (§1)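 Infected mice were dosed orally or subcutaneously at 1 and 5 h postinfection, 0.25 mL of antibiotic solution in 10% aqueous ethanol per dose. Tartaric acid was added where needed for solubility. Several dose concentrations were tested to give the ED50.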

Assay [2] deals with Haemophilus influenzae. Briefly: MIC value was measured against haemophilus influenzae CL.
The test system of assay [3] is Mus musculus. Nature of the assay: ED50 value was measured against streptococcus pyogenes after sc administration in mice (in vivo, in experiment 2). In a few lines: as §1
Assay [4] concerns Mus musculus. Nature of the assay: ED50 value was measured against streptococcus pyogenes after po administration in mice (in vivo, in experiment 2). In short, it runs like this: as §1
Assay [5] deals with Streptococcus pneumoniae. Nature of the assay: MIC value measured against streptococcus pneumoniae Park1.
The test system of assay [6] is Mus musculus. Briefly: ED50 value was measured against staphylococcus aureus after po administration in mice (in vivo, in experiment 2). In short, it runs like this: as §1
Assay [7] deals with Mus musculus. Briefly: ED50 value was measured against streptococcus pneumoniae after po administration in mice (in vivo, in experiment 2). In a few lines: as §1
Assay [8] has as its system Streptococcus pneumoniae. Nature of the assay: Effective dose against mice infected with streptococcus pneumoniae after peroral administration (in vivo). The settings on record: in Mus musculus, po.
In assay [9] the test system is Staphylococcus aureus. Briefly: MIC value measured against staphylococcus aureus X1.
In assay [10] the test system is Mus musculus. Briefly: ED50 value was measured against staphylococcus aureus after sc administration in mice (in vivo, in experiment 2). In a few lines: as §1
Assay [11] deals with Streptococcus pyogenes. Briefly: Effective dose against mice infected with streptococcus pyogenes after peroral administration (in vivo). The note with it: in Mus musculus, po.
Assay [12] deals with Staphylococcus epidermidis. Nature of the assay: microbe, parasite or virus in culture.
Assay [13] has as its system Streptococcus pyogenes. Nature of the assay: MIC value measured against streptococcus pyogenes C203.
In assay [14] the test system is Haemophilus influenzae. Briefly: MIC value was measured against haemophilus influenzae. In a few lines: (§2)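 Susceptibility determined by standard agar-dilution method against a panel of bacterial strains.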
The test system of assay [15] is Staphylococcus aureus. Nature of the assay: Effective dose against mice infected with Staphylococcus aureus after peroral administration (in vivo). The note with it: in Mus musculus, po.
Assay [16] relates to Streptococcus pneumoniae. Briefly: MIC value was measured against streptococcus pneumoniae park1. In short, it runs like this:
as §2

The subject of assay [17] is Mus musculus. Briefly: ED50 value was measured against streptococcus pneumoniae after po administration in mice in vivo, in experiment 3). In a few lines: as §1
Assay [18] deals with Enterococcus faecalis. Briefly: MIC value was measured against streptococcus faecalis X66. In a few lines: as §2
Assay [19] has as its system Mus musculus. Briefly: ED50 value was measured against staphylococcus aureus after sc administration in mice in vivo, in experiment 3). In a few lines:
as §1

Assay [20] concerns Mus musculus. Briefly: ED50 value was measured against streptococcus pyogenes after sc administration in mice in vivo, in experiment 3). In short, it runs like this: as §1
For assay [21], the system named is Mus musculus. Briefly: ED50 value was measured against staphylococcus aureus after po administration in mice in vivo, in experiment 3). In short, it runs like this: as §1
The test system of assay [22] is Mus musculus. Nature of the assay: ED50 value was measured against streptococcus pneumoniae after sc administration in mice in vivo, in experiment 3). In short, it runs like this:
as §1

Assay [23] deals with Mus musculus. Briefly: ED50 value was measured against streptococcus pyogenes after po administration in mice (in vivo, in experiment 3). In a few lines: as §1
The test system of assay [24] is Enterococcus faecalis. Briefly: MIC value was measured against streptococcus faecalis.
Assay [25] has as its system Mus musculus. Nature of the assay: ED50 value was measured by sc administration against staphylococcus aureus infection in mice (in vivo, in experiment 2). In a few lines: as §1
The test system of assay [26] is Mus musculus. Briefly: ED50 value was measured by po administration against staphylococcus aureus infection in mice (in vivo, in experiment 2). In a few lines: as §1
Assay [27] relates to Mus musculus. Nature of the assay: ED50 value was measured by sc administration against staphylococcus aureus infection in mice (in vivo, in experiment 1). In short, it runs like this: as §1
Assay [28] relates to Mus musculus. Nature of the assay: ED50 value was measured by po administration against streptococcus pneumoniae infection in mice (in vivo, in experiment 2). In a few lines:
as §1

In assay [29] the test system is Mus musculus. Nature of the assay: ED50 value was measured by po administration against streptococcus pneumoniae infection in mice (in vivo, in experiment 1). In a few lines: as §1
Assay [30] has as its system Mus musculus. Nature of the assay: ED50 value was measured by sc administration against streptococcus pneumoniae infection in mice (in vivo, in experiment 1). In short, it runs like this: as §1
In assay [31] the test system is Mus musculus. Briefly: ED50 value was measured by sc administration against streptococcus pneumoniae infection in mice (in vivo, in experiment 2). In short, it runs like this: as §1
The test system of assay [32] is Mus musculus. Briefly: ED50 value was measured by po administration against streptococcus pyogenes infection in mice (in vivo, in experiment 2). In short, it runs like this:
as §1

For assay [33], the system named is Mus musculus. Nature of the assay: ED50 value was measured by sc administration against streptococcus pyogenes infection in mice (in vivo, in experiment 1). In short, it runs like this: as §1
In assay [34] the test system is Mus musculus. Nature of the assay: ED50 value was measured by po administration against staphylococcus aureus infection in mice (in vivo, in experiment 1). In a few lines: as §1
The subject of assay [35] is Mus musculus. Briefly: ED50 value was measured by po administration against streptococcus pyogenes infection in mice (in vivo, in experiment 1). In short, it runs like this: as §1
Assay [36] has as its system Mus musculus. Briefly: ED50 value was measured by sc administration against streptococcus pyogenes infection in mice (in vivo, in experiment 2). In a few lines: as §1
The species named for assay [37] is Mus musculus. Briefly: ED50 value was measured against streptococcus pyogenes infection in mice. In short, it runs like this:
as §1

Take `CC[C@H]1OC(=O)[C@H](C)[C@@H](OC2CC(C)(OC)C(O)C(C)O2)[C@H](C)[C@@H](OC2OC(C)CC(N(C)C)C2O)[C@](C)(O)C[C@@H](C)[C@H](NCCCOC)[C@H](C)[C@@H](O)[C@]1(C)O` (stereo partly specified): the 50% effective dose (ED50) in the assay with Mus musculus [1] was determined as 8.3 mg/kg; in the assay with Mus musculus [3], 2.1 mg/kg; in the assay with Mus musculus [4] it was 19 mg/kg; in the assay with Mus musculus [6], 36 mg/kg; in the assay with Mus musculus [7], 17 mg/kg; in the assay on Streptococcus pneumoniae [8], 16 mg/kg. Moreover, the median effective dose (ED50) in the assay on Mus musculus [10] is 3.7 mg/kg; in the assay on Streptococcus pyogenes [11], 14 mg/kg; with Staphylococcus aureus [15], 16 mg/kg. For the same compound, the MIC with Haemophilus influenzae [2] worked out at 0.5 µg/mL (≈ 0.62 µM); in the assay on Streptococcus pneumoniae [5] it was 0.03 µg/mL (≈ 0.0372 µM); in the assay with Staphylococcus aureus [9], 0.5 µg/mL (≈ 0.62 µM); in assay [12], 0.5 µg/mL (≈ 0.62 µM); against Streptococcus pyogenes [13] it was 0.06 µg/mL (≈ 0.0743 µM); with Haemophilus influenzae [14], 0.5 µg/mL (≈ 0.62 µM).
For the compound `CC[C@H]1OC(=O)[C@H](C)[C@@H](OC2CC(C)(OC)C(O)C(C)O2)[C@H](C)[C@@H](OC2OC(C)CC(N(C)C)C2O)[C@](C)(O)C[C@@H](C)[C@@H]2NC(COCCOC)O[C@H]([C@H]2C)[C@]1(C)O` (stereo partly specified), the MIC against Streptococcus pneumoniae [16] stood at 0.06 µg/mL (≈ 0.0718 µM); in the assay with Haemophilus influenzae [2] it was 2 µg/mL (≈ 2.39 µM); in the assay with Enterococcus faecalis [18], 0.25 µg/mL (≈ 0.299 µM); in the assay with Staphylococcus aureus [9] it was 0.5 µg/mL (≈ 0.599 µM); in assay [12], 0.5 µg/mL (≈ 0.599 µM); against Streptococcus pyogenes [13] it was 0.12 µg/mL (≈ 0.144 µM). The ED50 stood at 23 mg/kg in the assay with Mus musculus [17]; 1 mg/kg in the assay on Mus musculus [19]; 32 mg/kg with Streptococcus pneumoniae [8]; 0.6 mg/kg in the assay with Mus musculus [20]; 27 mg/kg in the assay on Mus musculus [21]; 43 mg/kg with Streptococcus pyogenes [11]. The ED50 with Mus musculus [22] is below 0.6 mg/kg; in the assay on Staphylococcus aureus [15], above 50 mg/kg; in the assay on Mus musculus [23], 34 mg/kg.
Turning to `CC[C@H]1OC(=O)[C@H](C)[C@@H](OC2CC(C)(OC)C(O)C(C)O2)[C@H](C)[C@@H](OC2OC(C)CC(N(C)C)C2O)[C@](C)(O)C[C@@H](C)/C(=N\O)[C@H](C)[C@@H](O)[C@]1(C)O` (stereo partly specified), the MIC in the assay on Haemophilus influenzae [2] stood at 0.5 µg/mL (≈ 0.668 µM); in the assay on Streptococcus pneumoniae [5] it was 0.008 µg/mL (≈ 0.0107 µM); against Staphylococcus aureus [9] it was 0.25 µg/mL (≈ 0.334 µM); in the assay on Enterococcus faecalis [24], 0.06 µg/mL (≈ 0.0801 µM); in assay [12], 0.06 µg/mL (≈ 0.0801 µM); in the assay with Streptococcus pyogenes [13], 0.008 µg/mL (≈ 0.0107 µM).
As to `CC[C@H]1OC(=O)[C@H](C)[C@@H](OC2CC(C)(OC)C(O)C(C)O2)[C@H](C)[C@@H](OC2OC(C)CC(N(C)C)C2O)[C@](C)(O)C[C@@H](C)[C@H](NCCOC)[C@H](C)[C@@H](O)[C@]1(C)O` (stereo partly specified), the ED50 in the assay with Mus musculus [25] was found to be 2.5 mg/kg; with Mus musculus [26], 35 mg/kg; in the assay with Mus musculus [27] it was 2 mg/kg; in the assay on Mus musculus [28] it was 19 mg/kg; with Mus musculus [29], 25 mg/kg; in the assay with Mus musculus [30], 2 mg/kg. In addition, the ED50 in the assay on Streptococcus pneumoniae [8] amounted to 19 mg/kg; in the assay with Mus musculus [31], 3.3 mg/kg; in the assay with Mus musculus [32], 16 mg/kg; with Streptococcus pyogenes [11], 16 mg/kg; in the assay on Mus musculus [33], 1.7 mg/kg; in the assay with Mus musculus [34] it was 44 mg/kg. For the same compound, the ED50 worked out at 16 mg/kg with Mus musculus [35], 35 mg/kg with Staphylococcus aureus [15] and 2.1 mg/kg in the assay with Mus musculus [36]. Besides, the MIC stood at 1 µg/mL (≈ 1.26 µM) with Haemophilus influenzae [2]; 0.015 µg/mL (≈ 0.0189 µM) in the assay on Streptococcus pneumoniae [5]; 0.5 µg/mL (≈ 0.63 µM) in the assay with Staphylococcus aureus [9]; 0.25 µg/mL (≈ 0.315 µM) in assay [12]; 0.12 µg/mL (≈ 0.151 µM) in the assay on Streptococcus pyogenes [13]; 1 µg/mL (≈ 1.26 µM) against Haemophilus influenzae [14].
On to `CC[C@H]1OC(=O)[C@H](C)[C@@H](OC2CC(C)(OC)C(O)C(C)O2)[C@H](C)[C@@H](OC2OC(C)CC(N(C)C)C2O)[C@](C)(O)C[C@@H](C)[C@H](NCCCSC)[C@H](C)[C@@H](O)[C@]1(C)O` (stereo partly specified), for which the MIC against Haemophilus influenzae [2] was 4 µg/mL (≈ 4.86 µM); in the assay with Streptococcus pneumoniae [5], 0.015 µg/mL (≈ 0.0182 µM); in [12] it was 0.5 µg/mL (≈ 0.607 µM); in the assay on Streptococcus pyogenes [13], 0.015 µg/mL (≈ 0.0182 µM); in the assay on Haemophilus influenzae [14] it was 4 µg/mL (≈ 4.86 µM). Besides, the values for the ED50 in the assay with Streptococcus pneumoniae [8], in the assay on Staphylococcus aureus [15] and in the assay listed under Mus musculus [37] were 18 mg/kg, 50 mg/kg and 7 mg/kg, respectively.
Consider `CC[C@H]1OC(=O)[C@H](C)[C@@H](OC2CC(C)(OC)C(O)C(C)O2)[C@H](C)[C@@H](OC2OC(C)CC(N(C)C)C2O)[C@](C)(O)C[C@@H](C)[C@H](N)[C@H](C)[C@@H](O)[C@H]1C` (stereo partly specified), for which the MIC in the assay on Haemophilus influenzae [2] was determined as 1 µg/mL (≈ 1.39 µM); in the assay with Streptococcus pneumoniae [5], 0.015 µg/mL (≈ 0.0209 µM); against Staphylococcus aureus [9], 0.25 µg/mL (≈ 0.348 µM); against Enterococcus faecalis [24], 0.12 µg/mL (≈ 0.167 µM); in assay [12] it was 0.12 µg/mL (≈ 0.167 µM); with Streptococcus pyogenes [13], 0.015 µg/mL (≈ 0.0209 µM).
